The values below come from the M2OR odorant receptor database.

Common to all, as to conditions: stereoisomer not certain
Assay [1] concerns the target T1, Or1m1 (Mus musculus) (UniProt Q8VFM9).
T1 sequence (whole entry): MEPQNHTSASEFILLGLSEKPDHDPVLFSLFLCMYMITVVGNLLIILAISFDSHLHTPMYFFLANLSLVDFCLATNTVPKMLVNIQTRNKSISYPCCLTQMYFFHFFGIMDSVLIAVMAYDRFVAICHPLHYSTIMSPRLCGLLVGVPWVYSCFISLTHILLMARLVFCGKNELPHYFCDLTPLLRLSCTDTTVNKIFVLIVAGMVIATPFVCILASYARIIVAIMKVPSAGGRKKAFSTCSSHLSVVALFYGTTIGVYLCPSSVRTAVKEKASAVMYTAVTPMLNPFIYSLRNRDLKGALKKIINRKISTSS
Summed up:
(§1)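 Assay methods differ from source to source, frequently being transient luciferase assays in mammalian cell lines. For each receptor–molecule pair, the label responsive (active) applies when the original authors judged the measured signal statistically different from baseline, and non-responsive (inactive) applies otherwise.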

For assay [2], the target named is T2, Or2c1 (Mus musculus) (UniProt P23275).
T2 sequence (whole entry): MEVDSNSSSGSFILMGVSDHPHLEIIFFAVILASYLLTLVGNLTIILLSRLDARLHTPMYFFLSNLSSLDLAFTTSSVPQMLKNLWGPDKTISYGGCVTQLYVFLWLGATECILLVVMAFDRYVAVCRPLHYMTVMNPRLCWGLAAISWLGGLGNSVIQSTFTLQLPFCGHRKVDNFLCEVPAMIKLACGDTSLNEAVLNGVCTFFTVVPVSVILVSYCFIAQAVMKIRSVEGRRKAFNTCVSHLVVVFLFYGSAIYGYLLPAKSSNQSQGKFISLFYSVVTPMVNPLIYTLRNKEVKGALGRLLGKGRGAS
In outline:
as §1

Assay [3] addresses T3, Or5ar1 (Mus musculus) (UniProt Q8VGS3).
T3 sequence (whole entry): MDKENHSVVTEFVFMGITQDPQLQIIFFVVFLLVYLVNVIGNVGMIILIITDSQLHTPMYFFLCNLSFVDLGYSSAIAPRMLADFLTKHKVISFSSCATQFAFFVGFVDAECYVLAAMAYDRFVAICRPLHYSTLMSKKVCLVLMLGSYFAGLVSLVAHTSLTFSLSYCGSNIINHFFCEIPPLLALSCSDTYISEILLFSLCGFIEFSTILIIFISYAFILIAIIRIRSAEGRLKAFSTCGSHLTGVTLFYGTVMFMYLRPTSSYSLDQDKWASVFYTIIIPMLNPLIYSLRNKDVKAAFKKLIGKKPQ
Summed up: as §1

For assay [4], the target named is T4, Or10j5 (Mus musculus) (UniProt Q62007).
T4 sequence (whole entry): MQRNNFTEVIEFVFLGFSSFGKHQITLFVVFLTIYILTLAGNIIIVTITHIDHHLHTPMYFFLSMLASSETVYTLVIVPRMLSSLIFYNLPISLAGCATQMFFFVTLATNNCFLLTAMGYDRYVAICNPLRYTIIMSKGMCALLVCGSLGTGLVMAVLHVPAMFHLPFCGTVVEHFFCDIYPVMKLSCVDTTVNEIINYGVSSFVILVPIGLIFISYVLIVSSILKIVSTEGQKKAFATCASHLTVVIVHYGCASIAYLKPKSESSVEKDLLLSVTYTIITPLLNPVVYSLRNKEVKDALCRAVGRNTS
In outline: as §1

Assay [5] has as its target T5, Or5an6 (Mus musculus) (UniProt Q8VFV4).
T5 sequence (whole entry): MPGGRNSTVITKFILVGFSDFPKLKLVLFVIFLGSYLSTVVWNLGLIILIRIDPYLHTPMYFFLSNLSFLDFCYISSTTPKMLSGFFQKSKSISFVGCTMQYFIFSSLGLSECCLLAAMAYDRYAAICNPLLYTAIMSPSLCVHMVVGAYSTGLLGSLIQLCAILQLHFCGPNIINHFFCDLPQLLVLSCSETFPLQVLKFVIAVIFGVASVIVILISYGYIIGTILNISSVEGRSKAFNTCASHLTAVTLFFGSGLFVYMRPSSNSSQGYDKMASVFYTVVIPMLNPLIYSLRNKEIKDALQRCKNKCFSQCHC
In outline: as §1

Consider `CCCCC(=O)CC`, for which the “odorant receptor agonist call” value in assay [1], in assay [2] and in assay [3] was “inactive” throughout.

`CCCCCCCCC(=O)O`: the “odorant receptor agonist call” value in assay [1] and in assay [3] was “inactive” each time. Also, the “odorant receptor agonist call” value in assay [2] is “active”.

Consider `CCCCCCCC(C)=O`, for which the “odorant receptor agonist call” value in assay [1], in assay [2] and in assay [3] was “inactive” throughout.

In the case of `O=C1CCOc2ccccc21`, the “odorant receptor agonist call” value in assay [1], in assay [2] and in assay [3] was “inactive” each time.

As for `O=C1Cc2ccccc2O1`, the “odorant receptor agonist call” value in assay [1] and in assay [3] was “inactive” in each case. For the same molecule, in assay [2], the “odorant receptor agonist call” value was “active”.

Regarding `CC(=O)OCc1ccccc1`, the “odorant receptor agonist call” value in assay [1], in assay [2] and in assay [3] was “inactive” throughout.

Consider `O=C(c1ccccc1)c1ccccc1`, for which the “odorant receptor agonist call” value in assay [1], in assay [2] and in assay [3] was “inactive” each time.

For `CC12CCC(CC1=O)C2(C)C` (stereo not given), the “odorant receptor agonist call” value in assay [1], in assay [2] and in assay [3] was “inactive” each time.

Turning to `CCSCC`, the “odorant receptor agonist call” value in assay [1] and in assay [3] was “inactive” in each case.

Regarding `CC(=O)Oc1ccccc1`, the “odorant receptor agonist call” value in assay [1], in assay [2] and in assay [3] was “inactive” throughout.

As to `CCCCCCCCCS`, the “odorant receptor agonist call” value in assay [1], in assay [2] and in assay [3] was “inactive” each time.

In the case of `C=C(C)C1CCC(C)C(=O)C1` (stereo not given), the “odorant receptor agonist call” value in assay [1], in assay [2] and in assay [3] was “inactive” in each case.

Turning to `CCCCCOC(=O)CCCCC`, the “odorant receptor agonist call” value in assay [1] and in assay [3] was “inactive” each time. The “odorant receptor agonist call” value in assay [2] is “active”.

For `CCCCCCOC(C)=O`, the “odorant receptor agonist call” value in assay [1], in assay [2] and in assay [3] was “inactive” each time.

For the molecule `CC(C)CCN`, the “odorant receptor agonist call” value in assay [1] and in assay [3] was “inactive” throughout.

For the molecule `c1ccccc1`, the “odorant receptor agonist call” value in assay [1], in assay [2] and in assay [3] was “inactive” each time.

As to `CCC(=O)C(=O)CC`, the “odorant receptor agonist call” value in assay [1] and in assay [3] was “inactive” in each case. Further, the “odorant receptor agonist call” value in assay [2] is “active”.

`CCOC(=O)C(C)C`: the “odorant receptor agonist call” value in assay [1], in assay [2] and in assay [3] was “inactive” each time.

For `CCCCCC(=O)CC`, the “odorant receptor agonist call” value in assay [1], in assay [2] and in assay [3] was “inactive” each time.

Take `CCCCCCC(C)=O`: the “odorant receptor agonist call” value in assay [1], in assay [2] and in assay [3] was “inactive” each time.

On to `C=CCOC(=O)CCCCCC`, for which the “odorant receptor agonist call” value in assay [1], in assay [2] and in assay [3] was “inactive” in each case.

Regarding `CC(=O)OCC=C(C)C`, the “odorant receptor agonist call” value in assay [1] and in assay [2] was “inactive” each time. For the same molecule, the “odorant receptor agonist call” value in assay [3] is “active”.

For the molecule `COc1cc(C(=O)O)ccc1O`, the “odorant receptor agonist call” value in assay [1], in assay [2] and in assay [3] was “inactive” each time.

`CCCCCCCCCCO`: the “odorant receptor agonist call” value in assay [1], in assay [2] and in assay [3] was “inactive” each time.

Take `CCCC(C)=O`: the “odorant receptor agonist call” value in assay [4], in assay [2] and in assay [3] was “inactive” in each case.

For `CCCCCCCCO`, the “odorant receptor agonist call” value in assay [1], in assay [2] and in assay [3] was “inactive” throughout.

For the molecule `CCCCOC=O`, the “odorant receptor agonist call” value in assay [1], in assay [2] and in assay [3] was “inactive” throughout.

As to `CCC(=O)O`, the “odorant receptor agonist call” value in assay [1], in assay [2] and in assay [3] was “inactive” in each case.

As for `CC(C)=CCCC(C)CCO` (stereo not given), the “odorant receptor agonist call” value in assay [1], in assay [2] and in assay [3] was “inactive” each time.

Take `CC1CC=CCCCCCCCCCC(=O)C1` (stereo not given): the “odorant receptor agonist call” value in assay [1] and in assay [3] was “inactive” each time. Further, the “odorant receptor agonist call” value in assay [5] was “active”.

As to `CCCCC(C)=O`, the “odorant receptor agonist call” value in assay [1], in assay [2] and in assay [3] was “inactive” throughout.

Turning to `CCOC(=O)C(C)CC` (stereo not given), the “odorant receptor agonist call” value in assay [1] and in assay [3] was “inactive” in each case.

`CCCCCCCCC=CC=O`: the “odorant receptor agonist call” value in assay [1] and in assay [3] was “inactive” each time.

`C=C(CC)CCCC(C)(C)O`: the “odorant receptor agonist call” value in assay [1] and in assay [3] was “inactive” throughout.

On to `CCC=CCCC=CC=O`, for which the “odorant receptor agonist call” value in assay [1] and in assay [3] was “inactive” each time.

Take `CC(=O)OCc1ccc2c(c1)OCO2`: the “odorant receptor agonist call” value in assay [1] and in assay [3] was “inactive” each time.

As for `Cc1ccc2c(c1)OCC(=O)CO2`, the “odorant receptor agonist call” value in assay [1] and in assay [3] was “inactive” in each case.

Turning to `CCSSCC`, the “odorant receptor agonist call” value in assay [1] and in assay [3] was “inactive” in each case.

Regarding `CCCC=O`, the “odorant receptor agonist call” value in assay [1] and in assay [3] was “inactive” each time.

In the case of `COc1ccccc1`, the “odorant receptor agonist call” value in assay [1] and in assay [3] was “inactive” in each case.

On to `CCCCCCCOC(=O)C(C)C`, for which the “odorant receptor agonist call” value in assay [1] and in assay [3] was “inactive” in each case.

Regarding `CC(CC=O)CCCC(C)(C)O` (stereo not given), the “odorant receptor agonist call” value in assay [1] and in assay [3] was “inactive” throughout.

In the case of `O=C(OCc1ccccc1)c1ccccc1O`, the “odorant receptor agonist call” value in assay [1] and in assay [3] was “inactive” each time.

For the molecule `CNc1ccccc1C(=O)OC`, the “odorant receptor agonist call” value in assay [1] and in assay [3] was “inactive” in each case.

`O=C(O)CCCCCBr`: the “odorant receptor agonist call” value in assay [1] and in assay [3] was “inactive” in each case.

On to `CCCO`, for which the “odorant receptor agonist call” value in assay [1] and in assay [3] was “inactive” in each case.

For the molecule `CCCC(C)C(=O)OCC` (stereo not given), the “odorant receptor agonist call” value in assay [1] and in assay [3] was “inactive” throughout.

Take `C=CC(=C)CCC=C(C)CCC=C(C)C`: the “odorant receptor agonist call” value in assay [1] and in assay [3] was “inactive” in each case.

`C=C(C)C1CC=C(C)CC1` (stereo not given): the “odorant receptor agonist call” value in assay [1] and in assay [3] was “inactive” each time.

With `C=CC(C)=CCC=C(C)CCC=C(C)C`, the “odorant receptor agonist call” value in assay [1] and in assay [3] was “inactive” throughout.

In the case of `OCCCCCCCCCO`, the “odorant receptor agonist call” value in assay [1] and in assay [3] was “inactive” each time.

Regarding `c1ccc2ncccc2c1`, the “odorant receptor agonist call” value in assay [1] and in assay [3] was “inactive” in each case.

`CCN(CC)CC`: the “odorant receptor agonist call” value in assay [1] and in assay [3] was “inactive” in each case.

Regarding `CCOC(=O)CC(C)C`, the “odorant receptor agonist call” value in assay [1] and in assay [3] was “inactive” each time.

Regarding `CC(C)=CCCC(C)=CCOC(=O)C(C)C`, the “odorant receptor agonist call” value in assay [1] and in assay [3] was “inactive” in each case.

Consider `CC1(C)CC(=O)CC(=O)C1`, for which the “odorant receptor agonist call” value in assay [1] and in assay [3] was “inactive” throughout.

Turning to `CC(=O)C=CC1=C(C)CCCC1(C)C`, the “odorant receptor agonist call” value in assay [1] and in assay [3] was “inactive” each time.

Consider `CSSSC`, for which the “odorant receptor agonist call” value in assay [1] and in assay [3] was “inactive” in each case.

For `CC(=O)C1(C)CC2=C(CCCC2(C)C)CC1C` (stereo not given), the “odorant receptor agonist call” value in assay [1] and in assay [3] was “inactive” throughout.

On to `CSSCc1ccco1`, for which the “odorant receptor agonist call” value in assay [1] and in assay [3] was “inactive” each time.

Take `C1CCOC1`: the “odorant receptor agonist call” value in assay [1] and in assay [3] was “inactive” in each case.

Turning to `CCCCCCC(C=O)=Cc1ccccc1`, the “odorant receptor agonist call” value in assay [1] and in assay [3] was “inactive” in each case.

Regarding `C=C(C)C1CCC(C)C(O)C1` (stereo not given), the “odorant receptor agonist call” value in assay [1] and in assay [3] was “inactive” throughout.

Turning to `CC(=O)OC1(C)CCC23CC1C(C)(C)C2CCC3C` (stereo not given), in assay [1], the “odorant receptor agonist call” value was “active”. Besides, the “odorant receptor agonist call” value in assay [3] was “inactive”.

`CCc1ccc(O)cc1`: the “odorant receptor agonist call” value in assay [1] and in assay [3] was “inactive” throughout.

On to `CC=C(C)C=O`, for which the “odorant receptor agonist call” value in assay [1] and in assay [3] was “inactive” each time.

Regarding `OCCc1ccccc1`, the “odorant receptor agonist call” value in assay [1] and in assay [3] was “inactive” throughout.

Consider `CCc1ccccc1O`, for which the “odorant receptor agonist call” value in assay [1] and in assay [3] was “inactive” in each case.
